Assay results: ChEMBL document CHEMBL1687895, “Synthesis and anti-mycobacterial activity of novel amino alcohol derivatives” (Eur J Med Chem, 2011)
In brackets after ≈: the same amount, converted by molar mass.

Assays:
[1] = test system: Mycobacterium tuberculosis; experiment: Antibacterial activity against Mycobacterium tuberculosis H37Rv ATCC 27294 after 24 hrs by alamar blue assay; type: functional; conditions: H37Rv ATCC 27294, 24 h
Procedure, shortened: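 Microplate Alamar Blue assay on M. tuberculosis ATCC 27294 in Middlebrook 7H9 broth, with compounds serially diluted on the plate (final 0.01–20.0). Water in the outer wells limited evaporation. Sealed plates were incubated at 37 C for five days, then a fresh 1:1 Alamar Blue/10% Tween 80 mix was added for 24 h. MIC is the lowest concentration preventing the blue-to-pink change.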

[2] = Partition coefficient, log P of the compound; type: physicochemical; conditions: octanol/water
Procedure, shortened: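 Computed in silico from structure with an online molecular-property calculation server's logP method, not measured by experimental partitioning.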

Compound | MIC [1] [µM] | logP [2]
CC(C)(C)OC(=O)N[C@@H](Cc1ccccc1)[C@H](O)CNCc1ccc2c(c1)OCO2 | 241 (≈ 99.9 µg/mL) | 5.15
N[C@@H](Cc1ccccc1)[C@H](O)CNCc1ccc2c(c1)OCO2 | 318 (≈ 100 µg/mL) | 1.41
CC(C)(C)OC(=O)N[C@@H](Cc1ccccc1)[C@H](O)CN(Cc1ccc2c(c1)OCO2)S(=O)(=O)c1ccc(Br)cc1 | > 500 | 7.11
COc1ccc(S(=O)(=O)N(Cc2ccc3c(c2)OCO3)C[C@@H](O)[C@H](Cc2ccccc2)NC(=O)OC(C)(C)C)cc1 | > 500 | 6.36
Cc1ccc(S(=O)(=O)N(Cc2ccc3c(c2)OCO3)C[C@@H](O)[C@H](Cc2ccccc2)NC(=O)OC(C)(C)C)cc1 | > 500 | 6.75
CC(C)(C)OC(=O)N[C@@H](Cc1ccccc1)[C@H](O)CN(Cc1ccc2c(c1)OCO2)S(=O)(=O)c1ccc(F)cc1 | > 500 | 5.38
CC(C)(C)OC(=O)N[C@@H](Cc1ccccc1)[C@H](O)CN(Cc1ccc2c(c1)OCO2)S(=O)(=O)c1ccc([N+](=O)[O-])cc1 | > 500 | 6.26
CC(C)(C)OC(=O)N[C@@H](Cc1ccccc1)[C@H](O)CN(Cc1ccc2c(c1)OCO2)S(=O)(=O)c1ccc(N)cc1 | > 500 | 6.47
N[C@@H](Cc1ccccc1)[C@H](O)CN(Cc1ccc2c(c1)OCO2)S(=O)(=O)c1ccc(Br)cc1 | 23.5 (≈ 12.5 µg/mL) | 3.37
COc1ccc(S(=O)(=O)N(Cc2ccc3c(c2)OCO3)C[C@@H](O)[C@@H](N)Cc2ccccc2)cc1 | 51.6 (≈ 25 µg/mL) | 2.62
Cc1ccc(S(=O)(=O)N(Cc2ccc3c(c2)OCO3)C[C@@H](O)[C@@H](N)Cc2ccccc2)cc1 | 106 (≈ 49.7 µg/mL) | 3.01
N[C@@H](Cc1ccccc1)[C@H](O)CN(Cc1ccc2c(c1)OCO2)S(=O)(=O)c1ccc(F)cc1 | 211 (≈ 99.7 µg/mL) | 1.64
N[C@@H](Cc1ccccc1)[C@H](O)CN(Cc1ccc2c(c1)OCO2)S(=O)(=O)c1ccc([N+](=O)[O-])cc1 | > 500 | 2.52
CC[C@@H](CO)NCCN[C@@H](CC)CO [ETHAMBUTOL] | 15.9 (≈ 3.25 µg/mL) | 0.35
